Data taken from ChEMBL document CHEMBL1148162, “Structures of sesquiterpene polyol esters from Celastrus stephanotiifolius with potential tumor-promotion inhibitor activity” (J Nat Prod, 1993).

Columns and labels:
Assay type in all cases: cell-based
[1] = tested on: Raji; test: Inhibition of 12-O-tetradecanoylphorbol-13-acetate induced EBV-early antigen activation in human Raji cells assessed as EA activation at 1000 molar ratio relative to TPA; parameters: scale not given: the % may be the effect or the level left; settings: human gammaherpesvirus 4
Summary of the method: (§1)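 Raji cells stimulated with TPA at 20 ng/ml (32 pM/ml) in the presence of test compound at 10, 100, 500 or 1000 mol ratio to TPA. EBV early antigen activation is reported as a percentage of the TPA-only positive control (100%).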

[2] = tested on: Raji; test: Inhibition of 12-O-tetradecanoylphorbol-13-acetate induced EBV-early antigen activation in human Raji cells assessed as EA activation at 500 molar ratio relative to TPA; parameters: scale not given: the % may be the effect or the level left; settings: human gammaherpesvirus 4; summary of the method: as §1
[3] = tested on: Raji; test: Inhibition of 12-O-tetradecanoylphorbol-13-acetate induced EBV-early antigen activation in human Raji cells assessed as EA activation at 100 molar ratio relative to TPA; parameters: scale not given: the % may be the effect or the level left; settings: human gammaherpesvirus 4; summary of the method: as §1
[4] = tested on: Raji; test: Inhibition of 12-O-tetradecanoylphorbol-13-acetate induced EBV-early antigen activation in human Raji cells assessed as EA activation at 10 molar ratio relative to TPA; parameters: scale not given: the % may be the effect or the level left; settings: human gammaherpesvirus 4; summary of the method: as §1
[5] = Cytotoxicity against human Raji cells assessed as cell viability at 1000 molar ratio; settings: read-out: Activity
Summary of the method: (§2)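 Raji cell viability was recorded in the same TPA-induced EBV-EA assay (TPA 20 ng/ml, 32 pM/ml), with compound at 10, 100, 500 or 1000 mol ratio to TPA. Viability is reported as a percentage.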

[6] = Cytotoxicity against human Raji cells assessed as cell viability at 500 molar ratio; settings: read-out: Activity; summary of the method: as §2
[7] = Cytotoxicity against human Raji cells assessed as cell viability at 100 molar ratio; settings: read-out: Activity; summary of the method: as §2
[8] = Cytotoxicity against human Raji cells assessed as cell viability at 10 molar ratio; settings: read-out: Activity; summary of the method: as §2

Work on `CC(=O)O[C@H]1CC[C@@H](C)[C@]23OC(C)(C)[C@H](C[C@H](OC(=O)c4ccccc4)[C@]12C)[C@H]3OC(=O)c1ccccc1` yielded an Activity [1] of 53.6%, an Activity [2] of 84.6% and an Activity [3] of 100%. For the same molecule, the Activity [4] was 100%, the viability at 1000 molar ratio [5] was 70% and the viability at 500 molar ratio [6] was > 80%. The viability at 100 molar ratio [7] was > 80% and the viability at 10 molar ratio [8] was > 80%.
`CC(=O)O[C@@H]1[C@@H]2[C@@H](OC(C)=O)[C@]3(OC2(C)C)[C@H](C)CC[C@H](OC(C)=O)[C@@]3(C)[C@H]1OC(=O)c1ccccc1` showed an Activity [1] of 15.3%, an Activity [2] of 52.8% and an Activity [3] of 90.6%. The Activity [4] was 100%, the viability at 1000 molar ratio [5] was 70% and the viability at 500 molar ratio [6] was > 80%. For the same molecule, the viability at 100 molar ratio [7] was > 80% and the viability at 10 molar ratio [8] was > 80%.
Molecule `CC(=O)O[C@H]1C[C@@H](C)[C@@]23C[C@@H](C[C@H](OC(=O)/C=C/c4ccccc4)[C@]2(C)[C@H]1OC(C)=O)C(C)(C)O3` has an Activity [1] of 25.6%, an Activity [2] of 63.1% and an Activity [3] of 89.4%. The Activity [4] was 100%, the viability at 1000 molar ratio [5] was 70% and the viability at 500 molar ratio [6] was > 80%. For the same molecule, the viability at 100 molar ratio [7] was > 80% and the viability at 10 molar ratio [8] was > 80%.
In the case of `CC(=O)O[C@H]1C[C@@H](C)[C@@]23C[C@@H](C[C@H](OC(=O)/C=C/c4ccccc4)[C@]2(C)[C@H]1O)C(C)(C)O3`, the Activity [1] is reported as 0%, the Activity [2] is reported as 41.6% and the Activity [3] is reported as 86.4%. The Activity [4] was 100%, the viability at 1000 molar ratio [5] was 70% and the viability at 500 molar ratio [6] was > 80%. The viability at 100 molar ratio [7] was > 80% and the viability at 10 molar ratio [8] was > 80%.
Work on `CC(=O)O[C@@H]1[C@H]2[C@@H](O)[C@@H](OC(=O)c3ccccc3)[C@]3(C)[C@@H](OC(=O)c4ccccc4)CC[C@@H](C)[C@@]13OC2(C)C` yielded an Activity [1] of 0%, an Activity [2] of 39.3% and an Activity [3] of 81.1%. The Activity [4] was 100%, the viability at 1000 molar ratio [5] was 60% and the viability at 500 molar ratio [6] was > 80%. The viability at 100 molar ratio [7] was > 80% and the viability at 10 molar ratio [8] was > 80%.
Work on `CC(=O)O[C@H]1C[C@@H](C)[C@]23OC(C)(C)[C@H](C[C@H](OC(=O)c4ccccc4)[C@]2(C)[C@H]1OC(C)=O)[C@H]3OC(C)=O` yielded an Activity [1] of 34.2%, an Activity [2] of 65.9% and an Activity [3] of 92.9%. The Activity [4] was 100%, the viability at 1000 molar ratio [5] was 70% and the viability at 500 molar ratio [6] was > 80%. The viability at 100 molar ratio [7] was > 80% and the viability at 10 molar ratio [8] was > 80%.
In the case of `CC(=O)O[C@H]1CC[C@@H](C)[C@]23OC(C)(C)[C@H](C[C@H](OC(=O)c4ccccc4)[C@]12C)[C@H]3OC(C)=O`, the Activity [1] is reported as 26.2%, the Activity [2] is reported as 47.9% and the Activity [3] is reported as 92.1%. The Activity [4] was 100%, the viability at 1000 molar ratio [5] was 70% and the viability at 500 molar ratio [6] was > 80%. For the same molecule, the viability at 100 molar ratio [7] was > 80% and the viability at 10 molar ratio [8] was > 80%.
